According to ChEMBL document CHEMBL2390929, “New nitric oxide donating 1,2,4-triazole/oxime hybrids: synthesis, investigation of anti-inflammatory, ulceroginic liability and antiproliferative activities” (Bioorg Med Chem, 2013):

Experiments:
[1] = system: NCI-H460; experiment: Cytotoxicity against human NCI-H460 cells assessed as cell growth at 10^-5 M after 48 hrs by SRB assay; type: functional; conditions: NCI-H460, 48 h, read-out: Activity
Outline: (§1)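 NCI 60-cell-line primary one-dose screen across nine tumour subpanels. Compound added at a single concentration of 10^-5 M and cultures incubated 48 h. Endpoint was sulforhodamine B protein staining read spectrophotometrically, with growth expressed as percent of untreated control cells.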

[2] = system: NCI/ADR-RES; experiment: Cytotoxicity against human NCI/ADR-RES cells assessed as cell growth at 10^-5 M after 48 hrs by SRB assay; type: functional; conditions: read-out: Activity; outline: as §1
[3] = system: SN12C; experiment: Cytotoxicity against human SN12C cells assessed as cell growth at 10^-5 M after 48 hrs by SRB assay; type: functional; conditions: read-out: Activity
Outline: (§2)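 NCI-60 one-dose screen across nine tumour subpanels. Each agent added once at 10^-5 M, cultures incubated 48 h. Endpoint is sulforhodamine B protein staining read spectrophotometrically. Output is percent growth of treated cells relative to untreated controls.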

[4] = Induction of nitric oxide release in phosphate buffer at pH 7.4 at 0.1 mM after 4 hrs by Griess method in presence of 0.5 mM of N-acetylcysteine; type: physicochemical; conditions: pH 7.4, 4 h, 100 µM
Outline: (§3)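 Compound in DMF diluted to final 10^-4 M in 1:1 50 mM phosphate buffer pH 7.4/MeOH with 5×10^-4 M N-acetylcysteine, 37 °C. Aliquot mixed with Griess reagent, 10 min at room temperature, A546 read. Nitrite quantified against sodium nitrite standards (10–80 nmol/mL); NO expressed as mol/mol. n = 4 reaction mixtures per compound.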

[5] = system: OVCAR-8; experiment: Cytotoxicity against human OVCAR8 cells assessed as cell growth at 10^-5 M after 48 hrs by SRB assay; type: functional; conditions: OVCAR-8, 48 h, read-out: Activity; outline: as §1
[6] = system: SK-MEL-28; experiment: Cytotoxicity against human SK-MEL-28 cells assessed as cell growth at 10^-5 M after 48 hrs by SRB assay; type: functional; conditions: SK-MEL-28, 48 h, read-out: Activity; outline: as §2
[7] = system: Rattus norvegicus; experiment: Antiinflammatory activity in albino rat assessed as inhibition of carrageenan-induced paw edema at 0.28 mmol/kg, po after 4 hrs relative to control; type: functional
Outline: (§4)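 Adult male albino rats (120–140 g), four per group, fasted 24 h with water allowed. Test agent suspended in 0.5% w/v aqueous CMC and given orally at 0.28 mmol/kg; controls received CMC alone. After 30 min, 0.1 mL fresh 1% carrageenan in saline was injected subplantar into the right hind paw and saline into the left. Paw thickness was measured by Vernier caliper; % inhibition = [(VR−VL)control − (VR−VL)treated]/(VR−VL)control ×100. Mean ± SEM, one-way ANOVA.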

[8] = system: HL-60(TB); experiment: Cytotoxicity against human HL-60(TB) cells assessed as cell growth at 10^-5 M after 48 hrs by SRB assay; type: functional; conditions: HL-60, 48 h, read-out: Activity
Outline: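 NCI 60-cell-line one-dose screen: compound added to cultures at a single concentration of 10^-5 M, incubated 48 h. End point by sulforhodamine B protein staining, read spectrophotometrically. Value is percent growth of treated cells relative to untreated control cells.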

[9] = system: OVCAR-4; experiment: Cytotoxicity against human OVCAR4 cells assessed as cell growth at 10^-5 M after 48 hrs by SRB assay; type: functional; conditions: OVCAR-4, 48 h, read-out: Activity; outline: as §1
[10] = system: SK-OV-3; experiment: Cytotoxicity against human SKOV3 cells assessed as cell growth at 10^-5 M after 48 hrs by SRB assay; type: functional; conditions: SK-OV-3, 48 h, read-out: Activity; outline: as §2
[11] = system: IGROV-1; experiment: Cytotoxicity against human IGROV1 cells assessed as cell growth at 10^-5 M after 48 hrs by SRB assay; type: functional; conditions: IGROV-1, 48 h, read-out: Activity; outline: as §1
[12] = system: LOX IMVI; experiment: Cytotoxicity against human LOXIMVI cells assessed as cell growth at 10^-5 M after 48 hrs by SRB assay; type: functional; conditions: read-out: Activity; outline: as §1
[13] = system: T47D; experiment: Cytotoxicity against human T47D cells assessed as cell growth at 10^-5 M after 48 hrs by SRB assay; type: functional; conditions: read-out: Activity; outline: as §2
[14] = system: OVCAR-3; experiment: Cytotoxicity against human OVCAR3 cells assessed as cell growth at 10^-5 M after 48 hrs by SRB assay; type: functional; conditions: OVCAR-3, 48 h, read-out: Activity; outline: as §1
[15] = system: Rattus norvegicus; experiment: Gastrointestinal toxicity in albino rat assessed as ulcer index at 0.28 mmol/kg, po (reference value: 0.60 +/- 0.05); type: organism-based; conditions: in vivo
[16] = system: 786-0; experiment: Cytotoxicity against human 786-0 cells assessed as cell growth at 10^-5 M after 48 hrs by SRB assay; type: functional; conditions: 786-0, 48 h, read-out: Activity; outline: as §1
[17] = system: SK-MEL-2; experiment: Cytotoxicity against human SK-MEL-2 cells assessed as cell growth at 10^-5 M after 48 hrs by SRB assay; type: functional; conditions: SK-MEL-2, 48 h, read-out: Activity; outline: as §1
[18] = system: Rattus norvegicus; experiment: Antiinflammatory activity in albino rat assessed as inhibition of carrageenan-induced paw edema at 0.28 mmol/kg, po after 5 hrs relative to control; type: functional; outline: as §4
[19] = system: NCI-H23; experiment: Cytotoxicity against human NCI-H23 cells assessed as cell growth at 10^-5 M after 48 hrs by SRB assay; type: functional; conditions: NCI-H23, 48 h, read-out: Activity; outline: as §1
[20] = system: SF-539; experiment: Cytotoxicity against human SF539 cells assessed as cell growth at 10^-5 M after 48 hrs by SRB assay; type: functional; conditions: SF-539, 48 h, read-out: Activity; outline: as §1
[21] = system: DU-145; experiment: Cytotoxicity against human DU145 cells assessed as cell growth at 10^-5 M after 48 hrs by SRB assay; type: functional; conditions: DU-145, 48 h, read-out: Activity; outline: as §1
[22] = system: M14; experiment: Cytotoxicity against human M14 cells assessed as cell growth at 10^-5 M after 48 hrs by SRB assay; type: functional; conditions: M14, 48 h, read-out: Activity; outline: as §1
[23] = system: UACC-62; experiment: Cytotoxicity against human UACC62 cells assessed as cell growth at 10^-5 M after 48 hrs by SRB assay; type: functional; conditions: UACC-62, 48 h, read-out: Activity; outline: as §2
[24] = system: A549; experiment: Cytotoxicity against human A549 cells assessed as cell growth at 10^-5 M after 48 hrs by SRB assay; type: functional; conditions: A549, 48 h, read-out: Activity; outline: as §1
[25] = system: HCT-15; experiment: Cytotoxicity against human HCT15 cells assessed as cell growth at 10^-5 M after 48 hrs by SRB assay; type: functional; conditions: HCT-15, 48 h, read-out: Activity; outline: as §1
[26] = system: SK-MEL-5; experiment: Cytotoxicity against human SK-MEL-5 cells assessed as cell growth at 10^-5 M after 48 hrs by SRB assay; type: functional; conditions: SK-MEL-5, 48 h, read-out: Activity; outline: as §2
[27] = Induction of nitric oxide release in phosphate buffer at pH 7.4 at 0.1 mM after 2 hrs by Griess method in presence of 0.5 mM of N-acetylcysteine; type: physicochemical; conditions: pH 7.4, 2 h, 100 µM; outline: as §3
[28] = system: Rattus norvegicus; experiment: Antiinflammatory activity in albino rat assessed as inhibition of carrageenan-induced paw edema at 0.28 mmol/kg, po after 3 hrs relative to control; type: functional; outline: as §4
[29] = system: HOP-62; experiment: Cytotoxicity against human HOP62 cells assessed as cell growth at 10^-5 M after 48 hrs by SRB assay; type: functional; conditions: HOP-62, 48 h, read-out: Activity; outline: as §1

Row | SMILES | growth at 10 µM [1] [%] | growth at 10 µM [2] [%] | growth at 10 µM [3] [%] | Activity [4] [mol/mol] | growth at 10 µM [5] [%] | growth at 10 µM [6] [%] | inhibition in vivo at 280 µmol/kg [7] [%] | growth at 10 µM [8] [%] | growth at 10 µM [9] [%] | growth at 10 µM [10] [%] | growth at 10 µM [11] [%] | growth at 10 µM [12] [%] | growth at 10 µM [13] [%] | growth at 10 µM [14] [%] | UI [15] | growth at 10 µM [16] [%] | growth at 10 µM [17] [%] | inhibition in vivo at 280 µmol/kg [18] [%] | growth at 10 µM [19] [%] | growth at 10 µM [20] [%] | further results
1 | O/N=C(/CSc1nnc(-c2ccccc2)n1-c1ccccc1)c1ccccc1 | 97.3 | 100 | 99.7 | 0.13 | 93.2 | 118 | 79 | 92.2 | 86.6 | 103 | 108 | 104 | 98 | 92.3 | 2.53 | 109 | 101 | 75 | 103 | 120 | growth at 10 µM [21]: 99.2%; growth at 10 µM [22]: 103%; growth at 10 µM [23]: 87.7%; growth at 10 µM [24]: 88.6%; growth at 10 µM [25]: 101%; growth at 10 µM [26]: 89.2%; Activity [27]: 0.1 mol/mol; inhibition in vivo at 280 µmol/kg [28]: 65%; growth at 10 µM [29]: 109%
2 | COc1ccc(-c2nnc(SC/C(=N/O)c3ccccc3)n2-c2ccccc2)cc1 | 106 | 97.9 | 97.9 | 0.15 | 102 | 117 | 80 | 95.9 | 86.4 | 111 | 101 | 101 | 86 | 111 | 7.57 | 93.3 | 106 | 73 | 106 | 107 | growth at 10 µM [21]: 119%; growth at 10 µM [22]: 106%; growth at 10 µM [23]: 94.3%; growth at 10 µM [24]: 85%; growth at 10 µM [25]: 95.1%; growth at 10 µM [26]: 93.9%; Activity [27]: 0.08 mol/mol; inhibition in vivo at 280 µmol/kg [28]: 63%; growth at 10 µM [29]: 111%
3 | COc1ccc(-c2nnc(SC/C(=N/O)c3ccccc3)n2-c2ccccc2)cc1OC | 114 | 93.2 | 94.5 | 0.19 | 90.7 | 113 | 81 | 68.2 | 90.4 | 103 | 106 | 90.3 | 90.1 | 106 | 5.71 | 102 | 116 | 78 | 98 | 103 | growth at 10 µM [21]: 114%; growth at 10 µM [22]: 98.9%; growth at 10 µM [23]: 89.5%; growth at 10 µM [24]: 90.1%; growth at 10 µM [25]: 98.3%; growth at 10 µM [26]: 85.8%; Activity [27]: 0.17 mol/mol; inhibition in vivo at 280 µmol/kg [28]: 67%; growth at 10 µM [29]: 99.2%
